Entries after “also recorded” stand apart in the source; their conditions may differ.
Key:
MKN-45 cells = experiment: MTT cell viability assay, MKN-45; format: cell-based, human; conditions: read-out: IC50 cell proliferation, MKN-45; 72 h, MTT
Summary of the method: (§1)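 Cells were seeded at 2000 per well, incubated overnight and exposed to test compound for 72 h. MTT was added for 4 h, formazan was dissolved in DMSO and absorbance was read at 570 nm. Viability was normalized to untreated wells, giving mean ± SEM of three trials. IC50 was calculated from relative survival.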

AGS cells = experiment: MTT cell viability assay, AGS; format: cell-based, human; conditions: read-out: IC50 cell proliferation, AGS; 72 h, MTT
Summary of the method: as §1

TRPC6 = target: T1, TRPC6 (Mus musculus, UniProt Q61143); conditions: read-out: IC50 TRPC6; nonselective TRPC6 antagonist; cited from earlier work
T1 sequence (Q61143 1-930): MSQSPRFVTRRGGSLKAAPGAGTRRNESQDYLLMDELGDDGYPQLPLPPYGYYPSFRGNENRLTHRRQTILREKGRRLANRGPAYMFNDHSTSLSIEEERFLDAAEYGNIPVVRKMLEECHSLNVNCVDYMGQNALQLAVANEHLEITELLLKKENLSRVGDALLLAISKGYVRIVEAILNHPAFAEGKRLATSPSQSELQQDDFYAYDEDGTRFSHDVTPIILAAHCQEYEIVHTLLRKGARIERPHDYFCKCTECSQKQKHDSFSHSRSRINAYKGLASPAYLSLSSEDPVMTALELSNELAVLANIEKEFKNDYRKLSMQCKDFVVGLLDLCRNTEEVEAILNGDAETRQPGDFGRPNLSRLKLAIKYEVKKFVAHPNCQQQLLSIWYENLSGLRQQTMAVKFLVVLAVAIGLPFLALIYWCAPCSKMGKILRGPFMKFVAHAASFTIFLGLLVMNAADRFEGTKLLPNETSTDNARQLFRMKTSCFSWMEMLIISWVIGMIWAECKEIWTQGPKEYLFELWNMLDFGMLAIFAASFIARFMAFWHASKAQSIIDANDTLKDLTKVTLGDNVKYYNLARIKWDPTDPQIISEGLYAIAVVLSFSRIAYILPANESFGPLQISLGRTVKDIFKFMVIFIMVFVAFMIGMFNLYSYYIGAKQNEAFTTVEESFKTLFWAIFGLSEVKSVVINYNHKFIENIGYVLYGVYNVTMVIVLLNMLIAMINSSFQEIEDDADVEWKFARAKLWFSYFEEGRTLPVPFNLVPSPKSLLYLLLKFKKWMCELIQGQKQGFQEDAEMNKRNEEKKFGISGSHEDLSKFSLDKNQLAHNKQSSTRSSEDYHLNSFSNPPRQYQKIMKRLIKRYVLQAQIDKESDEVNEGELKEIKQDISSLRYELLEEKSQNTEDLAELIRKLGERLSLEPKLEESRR

mouse TRPC6 = target: T2, mouse TRPC6 (Mus musculus, UniProt Q61143); experiment: Fluorescence Ca2+ assay, inhibition of HDM-activated TRPC6 in HEK293 cells; format: cell-based; conditions: HEK293 cells with stable expression of mouse TRPC6
T2 sequence (Q61143 1-930): T1 sequence (Q61143 1-930)
Summary of the method: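 HEK293 cells co-expressing mouse TRPC6 and the Gq/11-PLC-coupled M5 muscarinic receptor were loaded with Fluo-4. Cells were preincubated with test compound at various concentrations for 5 min, then HDM (10 μM) was added, and fluorescence was read in a microplate reader. Traces were expressed as ΔF over F0. IC50 came from a Hill fit of one experiment (N = 3).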

| SMILES | IC50 (MKN-45 cells) | IC50 (AGS cells) | IC50 (TRPC6) | TRPC6 antagonistic potency (in words) (mouse TRPC6) |
| --- | --- | --- | --- | --- |
| COc1ccc(CCCOC(Cn2ccnc2)c2ccc(OC)cc2)cc1 (stereo not shown) [SKF-96365, 1H-Imidazole, 1-[2-(4-methoxyphenyl)-2-[3-(4-methoxyphenyl)propoxy]ethyl], reference compound] | 15.3 µM | 37 µM | 4.9 µM | – |
| COc1cccc2sc(N(CCN(C)C)C(=O)c3ccc4ccccc4c3)nc12 [Compound 1r, N-(2-(dimethylamino)ethyl)-N-(4-methoxybenzo[d]thiazol-2-yl)-2-naphthamide] | – | – | – | No in vitro potency; also recorded: no antagonistic potency |
